# Results from publication PMC2911241 (Letters in drug design & discovery, 2010).
# Like-named read-outs stand apart in the source and are kept apart here.
# Columns and labels:
# K562 cells = assay: Cell cycle analysis by flow cytometry; assay type: cell-based, human; conditions: for Cell cycle percentage G0/G1 / Cell cycle percentage G2/M / Cell cycle percentage S: K562 cells treated at the IC50, calculated using living cells, mean ± SE; for Effect on cell cycle distribution (in words): K562 cells, each compound at the IC50 value
# Procedure, shortened: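 K562 cells grown in RPMI 1640 with 10% FCS, 2 mM L-glutamine, penicillin (100 U/ml) and streptomycin (100 μg/ml) at 37 °C under 5% CO2, then exposed to test compound. Cells washed once in ice-cold PBS and resuspended at 1×10^6/mL in hypotonic propidium iodide (50 μg/mL, 0.1% sodium citrate, 0.03% NP-40) for 30 min. Single-parameter flow cytometry DNA histograms; phase percentages from living cells; hypodiploid peak scored as apoptotic.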
# [1] = system: human chronic myelogenous K562 leukemia cells; assay: Cell proliferation analysis, K562 cells; assay type: cell-based; conditions: Homo sapiens
# Procedure, shortened: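 K562 cells grown in RPMI 1640 with 10% FCS, 2 mM L-glutamine, […] and penicillin/streptomycin at 37°C, 5% CO2. DMSO stocks (1 mg/mL) diluted in medium. Cells (1×10^4/well) exposed to increasing concentrations for 24 h at 37°C, then counted electronically. IC50 is 50% growth inhibition vs untreated controls. Duplicate cultures per concentration, repeated experiments, mean ± SE.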
# tubulin = assay: Inhibition of [3H]colchicine binding to tubulin; conditions: for Colchicine binding % ±SD (inhibition of [3H]colchicine binding): tubulin, colchicine and tested compound at 1, 5 and 1 μM
# Procedure, shortened: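 Purified tubulin incubated with [3H]colchicine and test compound for 10 min at 37 °C. Read-out is percent inhibition of radiolabelled colchicine binding. Combretastatin A-4 served as reference at 1 μM.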
# [2] = system: murine lymphocytic L1210 leukemia cells; assay: Cell proliferation analysis, L1210 cells; assay type: cell-based; conditions: for IC50: Mus musculus, L1210, 24 h, read-out: IC50 L1210
# Procedure, shortened: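 Murine L1210 cells maintained at 1×10^6 cells/mL in RPMI 1640 with 10% FCS, 2 mM L-glutamine, […] and penicillin/streptomycin (37 °C, 5% CO2). DMSO stocks (1 mg/mL) diluted in medium. 1×10^4 cells/well exposed to increasing concentrations for 24 h at 37 °C; cell number/mL counted on a Coulter counter. IC50 relative to untreated controls, duplicate cultures per concentration, mean ± SE of ≥3 independent experiments.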
# [3] = K562, 24 h, read-out: IC50 K562
# [4] = K562, read-out: IC50 (nM) in Table 3
"IC50 [1, 3] [nM]","IC50 [1, 4] [nM]",Colchicine binding % ±SD (inhibition of [3H]colchicine binding) (tubulin) [%],Compound,Cell cycle percentage G0/G1 (K562 cells) [%],Cell cycle percentage G2/M (K562 cells) [%],Cell cycle percentage S (K562 cells) [%],Effect on cell cycle distribution (in words) (K562 cells),"Inhibition of colchicine binding (tubulin; combretastatin A-4 at 1 μM, generally observed)",IC50 [2] [nM],fold more active than amino counterpart 2a ([2]; against L1210 cells) [fold]
30 ± 20,400,47±5,"COc1ccc2c(NC(=O)CCl)c(C(=O)c3cc(OC)c(OC)c(OC)c3)oc2c1 [Compound 3j, 2-Chloro-N-[6-methoxy-2-(3,4,5-trimethoxybenzoyl)-1-benzofuran-3-yl]acetamide]",23±4,33±5,44±7,caused cells to accumulate in late S phase,–,–,–
–,–,–,"COc1ccc(/C=C\c2cc(OC)c(OC)c(OC)c2)cc1O [combretastatin A-4, reference compound]",–,–,–,–,85–90%,–,–
27 ± 10,85,51±7,"COc1ccc2c(NC(C)=O)c(C(=O)c3cc(OC)c(OC)c(OC)c3)oc2c1 [Compound 3i, N-[6-Methoxy-2-(3,4,5-trimethoxybenzoyl)-1-benzofuran-3-yl]acetamide]",27±5,37±6,36±8,–,–,–,–
180 ± 30,212,49±2,"COc1ccc2c(NC(=O)CBr)c(C(=O)c3cc(OC)c(OC)c(OC)c3)oc2c1 [Compound 3k, 2-Bromo-N-[6-methoxy-2-(3,4,5-trimethoxybenzoyl)-1-benzofuran-3-yl]acetamide]",6±1,67±8,27±4,–,–,–,–
64 ± 20,115,54±1,"COc1ccc2c(NC(=O)CI)c(C(=O)c3cc(OC)c(OC)c(OC)c3)oc2c1 [Compound 3l, 2-Iodo-N-[6-methoxy-2-(3,4,5-trimethoxybenzoyl)-1-benzofuran-3-yl]acetamide]",23±3,21±3,56±4,caused an increase in the percentage of cells in S phase,–,–,–

Compound,"IC50 [1, 3] [nM]","IC50 [1, 4] [nM]",Colchicine binding % ±SD (inhibition of [3H]colchicine binding) (tubulin) [%],Cell cycle percentage G0/G1 (K562 cells) [%],Cell cycle percentage G2/M (K562 cells) [%],Cell cycle percentage S (K562 cells) [%],Effect on cell cycle distribution (in words) (K562 cells),"Inhibition of colchicine binding (tubulin; combretastatin A-4 at 1 μM, generally observed)",IC50 [2] [nM],fold more active than amino counterpart 2a ([2]; against L1210 cells) [fold]
"C=C(Br)C(=O)Nc1c(C(=O)c2cc(OC)c(OC)c(OC)c2)oc2ccccc12 [Compound 5a, 2-Bromo-N-[2-(3,4,5-trimethoxybenzoyl)-1-benzofuran-3-yl]acrylamide]",5100 ± 70,–,–,–,–,–,–,–,530,60
"COc1cc(C(=O)c2sc3ccccc3c2NC(=O)CI)cc(OC)c1OC [Compound 3t, 2-Iodo-N-[2-(3,4,5-trimethoxybenzoyl)-1-benzothien-3-yl]acetamide]",760 ± 20,–,–,–,–,–,–,–,580 ± 90,–
